Test results published in article PMC12039533 (Journal of Food and Drug Analysis, 2025).

How the values were obtained:
FLT3 = target: T1, FLT3 (Homo sapiens, UniProt P36888); assay: HTRF KinEASE in vitro kinase assay; type: biochemical
T1 sequence (P36888 27-993): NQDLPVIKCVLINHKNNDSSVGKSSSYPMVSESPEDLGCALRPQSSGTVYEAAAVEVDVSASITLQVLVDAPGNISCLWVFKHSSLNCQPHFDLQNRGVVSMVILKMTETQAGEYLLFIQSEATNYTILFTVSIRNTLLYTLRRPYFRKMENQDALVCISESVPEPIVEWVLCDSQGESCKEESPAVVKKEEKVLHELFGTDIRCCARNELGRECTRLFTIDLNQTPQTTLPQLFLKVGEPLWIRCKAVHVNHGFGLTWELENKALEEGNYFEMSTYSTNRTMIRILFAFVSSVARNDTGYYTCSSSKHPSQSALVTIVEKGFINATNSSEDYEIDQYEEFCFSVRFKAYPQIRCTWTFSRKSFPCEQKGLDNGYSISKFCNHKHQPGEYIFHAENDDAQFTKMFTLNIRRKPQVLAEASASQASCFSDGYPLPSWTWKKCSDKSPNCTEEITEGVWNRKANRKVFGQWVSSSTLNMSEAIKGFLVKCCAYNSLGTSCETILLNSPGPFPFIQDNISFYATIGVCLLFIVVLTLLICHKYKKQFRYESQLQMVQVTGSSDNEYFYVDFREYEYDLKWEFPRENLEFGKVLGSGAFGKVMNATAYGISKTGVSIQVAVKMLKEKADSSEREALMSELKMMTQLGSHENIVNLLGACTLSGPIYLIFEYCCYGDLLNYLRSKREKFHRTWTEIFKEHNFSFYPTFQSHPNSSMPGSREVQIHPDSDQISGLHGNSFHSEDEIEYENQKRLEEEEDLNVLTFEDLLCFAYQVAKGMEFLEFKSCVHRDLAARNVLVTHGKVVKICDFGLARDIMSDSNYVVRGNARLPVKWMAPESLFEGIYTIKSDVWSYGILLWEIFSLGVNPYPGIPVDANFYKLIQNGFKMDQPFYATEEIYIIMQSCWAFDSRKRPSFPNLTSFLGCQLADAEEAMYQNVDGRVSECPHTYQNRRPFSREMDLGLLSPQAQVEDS

SRPK1 = SRPK1 (Homo sapiens, UniProt Q96SB4); assay: HTRF KinEASE in vitro kinase assay; type: biochemical
Outline: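 Kinase activity was measured with the HTRF KinEASE STK/TK kit, and the TR-FRET signal was read on a multilabel microplate reader. Percent inhibition was calculated from the signal, and the IC50 was derived from these inhibition rates.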

Sequence of SRPK1 (Q96SB4 whole entry): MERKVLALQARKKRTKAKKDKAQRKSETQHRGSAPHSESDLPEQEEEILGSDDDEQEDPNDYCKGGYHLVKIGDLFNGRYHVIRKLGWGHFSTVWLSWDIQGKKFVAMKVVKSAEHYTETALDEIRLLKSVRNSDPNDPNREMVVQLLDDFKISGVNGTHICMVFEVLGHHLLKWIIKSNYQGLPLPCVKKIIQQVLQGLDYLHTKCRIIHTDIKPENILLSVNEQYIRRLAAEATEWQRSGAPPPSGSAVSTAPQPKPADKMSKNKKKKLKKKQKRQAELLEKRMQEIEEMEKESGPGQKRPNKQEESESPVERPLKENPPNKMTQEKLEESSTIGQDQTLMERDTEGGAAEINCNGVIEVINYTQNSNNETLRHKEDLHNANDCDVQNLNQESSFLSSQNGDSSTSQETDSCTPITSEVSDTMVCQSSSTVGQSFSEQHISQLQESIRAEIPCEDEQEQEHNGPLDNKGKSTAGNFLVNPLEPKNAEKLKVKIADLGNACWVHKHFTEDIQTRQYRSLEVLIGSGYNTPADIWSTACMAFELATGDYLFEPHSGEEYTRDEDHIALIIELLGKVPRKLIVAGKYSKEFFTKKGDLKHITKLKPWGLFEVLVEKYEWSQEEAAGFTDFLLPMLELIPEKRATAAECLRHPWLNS

SMILES: COc1cc(O)c(CC=C(C)C)c(O)c1C(=O)/C=C/c1ccc(O)cc1 [XN, Xanthohumol]
- IC50 (FLT3): 1510 ± 440 nM
- IC50 (SRPK1): 370 ± 150 nM
